Source: PubChem BioAssay (several laboratories)
CAL PDZ FP-1: blocks peptide binding to the human CAL PDZ domain; purified CAL PDZ, TMR-peptide fluorescence polarization, 1 h; inhibition, % at 24.9 µM; 300,000 tested, 0.92% active; AID 602252;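 active means mean inhibition of at least 30% with at least half of replicates also reaching 30%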
Keap1-Nrf2 PPI: inhibitors of human Keap1-Nrf2 protein-protein interaction; 340,000 tested, 0.15% active; Keap1 Kelch-Nrf2 peptide fluorescence polarization, 1536-well; inhibition, % at 9.4 µM; AID 504523; in the data active means inhibition above about 12%;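 further: human Keap1 Kelch domain with fluorescein labeled Nrf2 9mer peptide probe; higher means more block of Keap1 binding to Nrf2 peptide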
Target sequence (Q14145 whole entry, looked up, the tested form may be a part): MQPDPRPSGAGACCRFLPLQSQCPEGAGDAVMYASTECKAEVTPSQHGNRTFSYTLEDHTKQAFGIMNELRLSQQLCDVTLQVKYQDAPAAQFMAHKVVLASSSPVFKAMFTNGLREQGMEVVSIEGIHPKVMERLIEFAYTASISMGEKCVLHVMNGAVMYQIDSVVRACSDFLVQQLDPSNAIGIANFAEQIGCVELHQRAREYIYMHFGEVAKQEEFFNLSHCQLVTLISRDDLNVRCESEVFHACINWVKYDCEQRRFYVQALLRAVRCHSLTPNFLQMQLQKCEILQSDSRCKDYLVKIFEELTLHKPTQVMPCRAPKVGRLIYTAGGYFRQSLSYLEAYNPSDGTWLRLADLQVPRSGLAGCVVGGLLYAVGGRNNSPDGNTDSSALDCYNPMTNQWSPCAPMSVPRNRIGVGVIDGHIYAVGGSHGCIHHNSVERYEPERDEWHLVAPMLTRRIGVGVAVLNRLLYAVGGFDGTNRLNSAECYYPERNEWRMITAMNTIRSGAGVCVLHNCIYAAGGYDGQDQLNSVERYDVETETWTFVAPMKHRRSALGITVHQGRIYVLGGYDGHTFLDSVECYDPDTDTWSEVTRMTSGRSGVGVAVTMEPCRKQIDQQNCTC
CAL PDZ FP-2: inhibitors of human CAL PDZ peptide binding; inhibition, % at 20 µM; purified CAL PDZ, TMR-peptide fluorescence polarization, 1 h; Q9HD26; 330,000 tested, 0.02% active;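 active means highest replicate inhibition of at least 40%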
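Test system: tagged CAL PDZ domain / Buffer or medium: sodium phosphate/NaCl buffer pH 7.4 with TCEP, IgG, Thesit / Reagent: TMR-labelled reporter peptide T*-PRC34 bound in PDZ groove / Compound dosing: single point, 20 µM / Schedule: 1 h incubation at room temperature before polarization reading / Technique: fluorescence polarization (mP) / Benchmarks: unlabelled peptide, DMSO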
RTF Ca sens inh: cardiac RTF calcium desensitization. P19429+P45379. IANBD-labeled cardiac RTF, Ca2+ fluorescence. inhibition, % at 7.15 µM. 340,000 tested, 0.12% active. AID 493244;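 active means inhibition above the mean inhibition of all tested compounds plus 3 SD, cut at about 17% in these data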;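 further: assay run at fixed EC70 calcium of 1.6 mM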
LANA DNA inh: blocks KSHV LANA C-terminal domain binding to DNA | 340,000 tested, 0.078% active | MBP-C-LANA/FAM-LBS DNA binding, fluorescence polarization | inhibition, % at 9 µM;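 active means highest replicate inhibition at or above 60% at 9 µM, even if other replicates fall short; inactive means all replicates below 60% inhibition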
cardiac RTF act: increases calcium sensitivity of human cardiac regulated thin filaments; P19429+P45379; IANBD-labeled TnC RTF fluorescence at EC20 calcium; 0% EC20 calcium, 100% full calcium; activation, % at 7.2 µM; 340,000 tested, 0.24% active;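 active means activation above the mean over all tested compounds plus 3 SD, cut at about 30% in these data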;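 further: rise in fluorescence read as greater calcium sensitivity of cardiac thin filaments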
Numbers stand for hits; . = inactive; / = no result shown; + = active, no number. Rows were chosen to be rich in hits. Some 1.3% of all compounds tested hit in one or more screens of this group.

SMILES	CAL PDZ FP-1	Keap1-Nrf2 PPI	CAL PDZ FP-2	RTF Ca sens inh	LANA DNA inh	cardiac RTF act
COc1cccc(/C=C2\SC(=S)N(CCC(=O)NCCc3ccc(O)cc3)C2=O)c1	80	.	.	.	.	.
O=C(CCCCCN1C(=O)CCC1=O)Nc1ncn[nH]1	.	.	.	.	.	.
Cn1c(=O)[nH]c(=O)c2c1nc(Br)n2Cc1cccc(Br)c1	.	.	.	.	.	.
COc1ccc(CNC(=O)C(=O)NCC2OCCN2S(=O)(=O)c2ccc(C)cc2)cc1 (centres undefined)	.	.	.	.	.	.
O=C(Nc1ccccc1)Nc1ccc(Cl)nc1Cl	.	.	.	.	.	.
O=C(NC1CCCC1)C1CCCN(S(=O)(=O)c2ccc(-n3cnnn3)cc2)C1 (centres undefined)	33	.	/	.	.	.
O=C(CSc1ccc2ccccc2c1)NCCCN1CCCC1=O	.	.	.	.	.	.
CS(=O)(=O)N1CCN(c2ccccc2NC(=O)c2cccc3ccccc23)CC1	.	.	.	.	.	.
CCC(NC(=O)CCC(=O)N1CCN(S(=O)(=O)c2ccc(C)cc2)CC1)c1ccc(C)cc1 (centres undefined)	.	.	.	.	.	.
CN(C)c1ccc(/C=N/N(CCO)C2=NS(=O)(=O)c3ccccc32)cc1	.	.	.	.	.	315.9
COc1ccc(-c2cc3c(=O)n(CC(=O)NCc4ccc(F)cc4)ncn3n2)cc1	50.1	.	.	.	.	.
CCOc1ccc(-n2c(=O)c3sccc3n(CC(=O)NC3CCCCC3)c2=O)cc1	.	.	.	.	.	.
COCCOc1cc2ncnc(N3CCC(C(=O)O)CC3)c2cc1OCCOC	164	.	.	.	.	.
O=C(Nc1cccnc1)c1ccc(NC(=O)c2ccco2)cc1	.	.	.	.	.	.
COC(=O)c1ccc(Cn2ccc(=O)[nH]c2=O)cc1	.	.	.	.	.	.
N#CC1=C(N)Oc2cc(O)c(Cl)cc2C1c1ccccc1F (centres undefined)	.	.	.	.	.	33
O=C(Cn1cnc(S(=O)(=O)N2CCCCC2)c1)N1CCN(c2ccc([N+](=O)[O-])cc2)CC1	.	.	.	.	.	.
Cn1ncc(N=Cc2c(O)ccc3ccccc23)c1C(=O)Nc1cccc(Cl)c1	/	.	.	.	.	43.4
O=C(CN1C(=O)/C(=C/c2ccco2)SC1=S)Nc1ccc(O)c(C(=O)O)c1	.	.	.	.	101	.
CCCN1C(=O)S/C(=C\c2ccc(N3CCOCC3)o2)C1=O	.	.	.	.	.	170.5
CC(C(=O)Nc1ccc(C(=O)O)c(O)c1)N1C(=O)/C(=C\c2ccco2)SC1=S (centres undefined)	.	.	.	.	101	.
O=C(CC(=O)c1ccccc1)CC(O)(C=Cc1ccccc1)c1ccccc1 (centres undefined)	52	.	.	.	.	.
C/C(=N\NC(=O)c1ccc2c(c1)OCO2)c1ccc(C(=O)O)s1	.	.	.	.	.	.
Cc1cccc(C)c1NC(=O)CNC(=O)CCC(=O)N1CCOCC1	.	.	.	.	.	.
O=C(Cn1cc([N+](=O)[O-])cn1)NCc1ccccc1	42.7	.	.	.	.	.
SMILES	CAL PDZ FP-1	Keap1-Nrf2 PPI	CAL PDZ FP-2	RTF Ca sens inh	LANA DNA inh	cardiac RTF act
COc1cc(/C=N/N2C(=O)CSC2=S)ccc1O	.	.	.	.	.	.
C[C@@H]1COC(=O)[C@@H](Cc2ccc(F)cc2)C/C=C\C[C@@H](CC(=O)NCCO)C(=O)N1	.	.	.	.	.	.
Cn1ncc(Cl)c1C(=O)Nc1cccc(Cl)c1	.	.	/	.	.	.
O=C(Nc1cccc(C(=O)N2CCCC2)c1)C1CCCC1	.	.	.	.	.	.
FC(F)Oc1ccc(NC(=S)NCc2nc3ccccc3[nH]2)cc1	41	.	.	.	.	.
COc1cc(OC)cc(C(=O)N[C@H](C(=O)Nc2ccccc2N2CCOCC2)C(C)C)c1	39	.	.	.	.	.
CCCCS(=O)(=O)N1CCCC(C(=O)Oc2ccccc2)C1 (centres undefined)	65.6	.	/	.	.	.
CC(=O)c1ccc(N2CCN(S(=O)(=O)c3ccc4c(c3)CC(C)N4C(=O)C3CC3)CC2)cc1 (centres undefined)	71.6	.	.	.	.	.
COc1ccc(N2CCN(C(=O)CN3C(=O)NC4(CCCCCC4)C3=O)CC2)cc1	59	.	.	.	.	.
O=C(COc1ccc(-c2nnco2)cc1)N1CCN(S(=O)(=O)c2ccc3ccccc3c2)CC1	42.3	.	.	.	.	.
CCOCCn1c(=O)c2c(nc3n2CCN3c2ccc(C)cc2)n(C)c1=O	77	.	.	.	.	.
O=C(COC(=O)COc1ccc(Cl)cc1)Nc1ncc(Br)s1	.	.	.	.	.	.
CC(OC(=O)c1cccc(O)c1)C(=O)N(C)Cc1ccccc1 (centres undefined)	.	.	.	.	.	.
O=C1OC(CCl)CN1Cc1c(Cl)cccc1Cl (centres undefined)	.	.	.	.	.	.
Cn1cnnc1SCC(=O)Nc1ccccc1	/	.	.	.	.	.
Cc1ccc(SCC(=O)Nc2ccccc2N2CCOCC2)cc1	48	.	.	.	.	.
Cc1ccc(/C=C2\SC(=S)N(/N=C/c3cc([N+](=O)[O-])ccc3O)C2=O)o1	.	.	.	.	74	.
COc1ccc(S(=O)(=O)N2CCOC2CNC(=O)C(=O)NCc2ccncc2)cc1 (centres undefined)	+	.	.	.	.	.
COC(=O)C1=C(O)/C(=C\c2ccc(OCC(=O)Nc3ccccc3OC)cc2)N=C1C	73.4	.	.	.	.	.
COc1ccc(-c2nnc3n2-c2ccccc2SC3)cc1OC	.	.	.	.	.	.
O=C(O)C[C@@H](CNC(=O)COc1ccc2ccc(=O)oc2c1)c1ccc(Cl)cc1	.	.	.	.	.	.
O=C(CN1C(=O)NC2NC(=O)NC21)NC1CCCCC1 (centres undefined)	38.9	.	.	.	.	.
CC(=O)Nc1ccc(S(=O)(=O)NCCc2c[nH]c3ccc(C)cc23)cc1	31	.	.	.	.	.
CCCCNC(=O)CN1C(=O)c2cccc(N)c2C1=O	66	.	.	.	.	.
Cc1oc(C)c2c(=O)ccc3c(c12)OC(N)=C(C#N)C3c1ccccc1Cl (centres undefined)	.	.	/	.	.	.
O=C(O)c1cccc2cccc(-c3c4ccc(=O)c(O)c-4oc4c(O)c(O)ccc34)c12	.	.	.	78.8	86.6	.
COc1ccccc1C(=O)NC(=O)COC(=O)C1CC2CCCC(C1)C2=O (centres undefined)	.	.	.	.	.	.
